# Data: ChEMBL document CHEMBL3785029, “Synthesis and Characterization of Fatty Acid Conjugates of Niacin and Salicylic Acid” (J Med Chem, 2016)
# Active and inactive are the calls of the source. The rule behind the calls is not given here.
# What was measured:
# Rattus norvegicus [1] = experiment: Cmax in Sprague-Dawley rat assessed as salicylate-linker metabolite N-(2-aminoethyl)-2-hydroxy-benzamide at 300 mg/kg, po measured up to 24 hrs post dose; format: ADME, organism-based; set-up: dose 300 mg/kg, route oral; details: in vivo
# Outline: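 Single oral dose of 300 mg/kg to Sprague Dawley rats. Plasma collected at 0, 0.5, 1, 2, 4, 8 and 24 hr. Analytes were the parent, the salicylate-linker and linker-DHA metabolites, salicylic acid and salicyluric acid; Cmax and AUClast derived.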
# Plasma [2] = experiment: Drug metabolism in Sprague-Dawley rat plasma assessed as salicylic acid formation at 300 mg/kg, po administered for 14 days followed by 7 day washout cycle measured on day 21; format: ADME, organism-based; details: in vivo
# [3] = target: T1, Fatty-acid amide hydrolase 1 (Rattus norvegicus, UniProt P97612); experiment: Drug metabolism in rat liver lysate assessed as FAAH-mediated compound hydrolysis at 5 uM by LC-MS-MS analysis; format: ADME, tissue-based
# T1 sequence (P97612 whole entry): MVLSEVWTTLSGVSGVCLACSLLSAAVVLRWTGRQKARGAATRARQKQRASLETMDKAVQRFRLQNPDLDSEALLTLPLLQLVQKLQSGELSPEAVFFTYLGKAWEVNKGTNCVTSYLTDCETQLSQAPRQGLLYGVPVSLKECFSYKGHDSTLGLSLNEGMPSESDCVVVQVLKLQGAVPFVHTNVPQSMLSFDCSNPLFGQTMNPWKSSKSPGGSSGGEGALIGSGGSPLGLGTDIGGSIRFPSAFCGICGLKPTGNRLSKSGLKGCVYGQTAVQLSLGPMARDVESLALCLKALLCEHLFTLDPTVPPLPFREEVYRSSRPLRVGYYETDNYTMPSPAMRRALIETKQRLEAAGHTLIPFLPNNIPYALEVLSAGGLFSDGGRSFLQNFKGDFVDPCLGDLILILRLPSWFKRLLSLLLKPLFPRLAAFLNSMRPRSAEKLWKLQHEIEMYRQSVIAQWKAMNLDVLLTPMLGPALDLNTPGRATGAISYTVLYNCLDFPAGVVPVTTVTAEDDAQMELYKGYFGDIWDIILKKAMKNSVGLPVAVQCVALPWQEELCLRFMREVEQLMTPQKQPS
# Outline: (§1)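 Rat liver lysate, 3 mg/mL final, in 50 mM HEPES / 1 mM EDTA buffer, pre-equilibrated 20 min at 37 °C; reaction started by adding compound in DMSO; incubated at 37 °C and loss of starting material monitored by LC/MS/MS; FAAH inhibitor PF-3845 added where indicated.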
# Muscle tissue = experiment: Drug metabolism in Sprague-Dawley rat muscle assessed as salicylic acid formation at 300 mg/kg, po administered for 7 days measured 4 hrs post dose on day 7; format: ADME, organism-based; details: in vivo
# Outline: (§2)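 Male Sprague Dawley rats, groups of 4, dosed orally at 300 mg/kg once daily for 14 days. Animals killed on days 1, 3, 7 and 14, with plasma, brain, epididymal fat, liver and muscle taken 4 hr after dosing. Parent, salicylic acid and salicyluric acid were measured.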
# [4] = Drug uptake in Sprague-Dawley rat liver at 300 mg/kg, po administered for 7 days measured 4 hrs post dose on day 7; format: ADME, organism-based; details: read-out: Drug uptake; outline: as §2
# [5] = target: T1, Fatty-acid amide hydrolase 1; experiment: Drug metabolism in rat liver lysate assessed as FAAH-mediated compound hydrolysis at 5 uM by LC-MS-MS analysis in the presence of PF3845; format: ADME, tissue-based; outline: as §1
# Rattus norvegicus [6] = experiment: Cmax in portal vein cannulated Sprague-Dawley rat assessed as N-(2-aminoethyl)nicotinamide at 30 mg/kg, po measured up to 140 mins; format: ADME, organism-based; set-up: dose 30 mg/kg, route oral; details: in vivo
# Outline: (§3)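 Sprague Dawley rats surgically fitted with indwelling jugular vein and portal vein cannulas; oral dosing, then serial blood draws from both portal and jugular veins at 10, 20, 40 min and 1, 2, 4, 6 hr post dose; plasma analysed for parent and metabolites by LC/MS/MS.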
# Plasma [7] = experiment: Metabolic stability in mouse plasma at 5 uM up to 2 hrs by LC-MS-MS analysis; format: ADME, cell-free
# Outline: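 Plasma from each species diluted to 50% with 0.05 M PBS pH 7.4 and prewarmed to 37 °C; compound added at 5 µM final (from DMSO stock diluted in MeOH); triplicate incubations at 37 °C, sampled at 0, 30, 60, 120 min, quenched with acetonitrile containing internal standard, centrifuged, analysed by LC/MS/MS.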
# [8] = Cmax in jugular vein cannulated Sprague-Dawley rat at 30 mg/kg, po measured up to 140 mins; format: ADME, organism-based; set-up: dose 30 mg/kg, route oral; details: jugular vein blood; outline: as §3
# [9] = Cmax in Sprague-Dawley rat at 100 mg/kg, po administered as single dose measured up to 6 hrs post dose by LC/MS/MS analysis; format: ADME, organism-based; set-up: dose 100 mg/kg, route oral; details: in vivo
# Outline: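 Single oral dose to Sprague Dawley rats; plasma collected at 0.25, 0.5, 1, 2, 4 and 6 hr; analytes in plasma quantified by LC/MS/MS.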
# [10] = Plasma concentration in Sprague-Dawley rat at 300 mg/kg, qd administered through oral gavage for 7 days measured 2 hrs post last dose by LC/MS/MS analysis; format: ADME, organism-based
# [11] = target: T2, Fatty-acid amide hydrolase 1 (Homo sapiens, UniProt O00519); experiment: Drug metabolism in human HepG2 cells assessed as FAAH-mediated compound hydrolysis by measuring level of EPA at 50 uM by LC/MS-MS analysis; format: ADME, cell-based; details: hepg2, 50 µM, TDE = time-dependent effect
# T2 sequence (O00519 whole entry): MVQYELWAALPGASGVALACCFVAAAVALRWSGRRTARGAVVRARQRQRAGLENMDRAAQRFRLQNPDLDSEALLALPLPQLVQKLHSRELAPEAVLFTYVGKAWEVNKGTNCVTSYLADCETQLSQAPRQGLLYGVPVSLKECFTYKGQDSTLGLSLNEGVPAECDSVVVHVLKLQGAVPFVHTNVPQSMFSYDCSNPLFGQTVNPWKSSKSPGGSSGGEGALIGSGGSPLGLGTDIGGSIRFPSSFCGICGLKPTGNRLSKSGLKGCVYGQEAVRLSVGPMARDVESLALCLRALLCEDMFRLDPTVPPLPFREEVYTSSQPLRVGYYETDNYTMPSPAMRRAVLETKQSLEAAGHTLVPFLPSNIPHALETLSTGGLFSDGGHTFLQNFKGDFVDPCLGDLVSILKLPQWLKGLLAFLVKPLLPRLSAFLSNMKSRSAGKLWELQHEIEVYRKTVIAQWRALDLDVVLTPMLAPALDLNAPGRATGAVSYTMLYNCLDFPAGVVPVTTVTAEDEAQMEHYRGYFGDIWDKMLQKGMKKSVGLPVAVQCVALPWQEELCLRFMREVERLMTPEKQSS
# Plasma [12] = experiment: Drug metabolism in Sprague-Dawley rat plasma assessed as niacin formation at 300 mg/kg, qd administered through oral gavage for 7 days measured 2 hrs post last dose by LC/MS/MS analysis; format: ADME, organism-based; details: in vivo, BLD = below limit of detection
# Mus musculus = experiment: Inhibition of triglyceride levels in po dosed ApoE*3-Leiden mouse plasma administered for 16 weeks; format: functional, organism-based
# Outline: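 Transgenic ApoE*3-Leiden mice on high-cholesterol Western-type diet dosed over 16 weeks; plasma PCSK9, total cholesterol, triglycerides and lipoprotein profile (VLDL, LDL) assessed at study end.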
# Rattus norvegicus [13] = experiment: Cmax in jugular vein cannulated Sprague-Dawley rat assessed nicotinuric acid at 30 mg/kg, po measured up to 140 mins; format: ADME, organism-based; set-up: dose 30 mg/kg, route oral; details: in vivo; outline: as §3
Cmax (Rattus norvegicus [1]) [ng/mL],Drug metabolism (Plasma [2]),Drug metabolism [3],Drug metabolism (Muscle tissue) [ng/g],concentration at 4 h [4] [ng/g],Structure (SMILES),Drug metabolism [5],Cmax (Rattus norvegicus [6]) [ng/mL],Stability (Plasma [7]),Cmax [8] [ng/mL],Cmax [9] [ng/mL],Drug metabolism ([3]; TDE = time-dependent effect),concentration at 2 h [10] [ng/mL],Drug metabolism [11],Drug metabolism (Plasma [12]),inhibition (Mus musculus),Cmax (Rattus norvegicus [13]) [ng/mL]
484,metabolite_notdetected,metabolite_detected,265.73,331,CC/C=C\C/C=C\C/C=C\C/C=C\C/C=C\C/C=C\CCC(=O)NCCNC(=O)c1ccccc1O [EDASALONEXENT],metabolite_notdetected,–,–,–,–,–,–,–,–,–,–
–,–,–,–,–,CC/C=C\C/C=C\C/C=C\C/C=C\C/C=C\CCCC(=O)NCCNC(=O)c1cccnc1,metabolite_notdetected,2061,Stable,35,212,tde,13,tde,BLD,Active,135
